Published values pooled from the literature.
Protocols differ between the studies behind these lines.
Target: Cannabinoid receptor 1 (CNR1, Homo sapiens, UniProt P21554)

O=C(c1ccc2c(c1)c1ccccc1n2CCN1CCOCC1)c1cc2ccccc2[nH]1 — Ki (ligand displacement, radioligand; cell membranes): 1200 nM
CCCCC/C=C\C/C=C\C/C=C\C/C=C\CCCC(=O)N[C@H](C)CO — Ki (ligand displacement, radioligand; cell membranes): 19.8 nM
CCOC(=O)C(CC)(CCCSCCOCCOCCOCCNC(=O)OC(C)(C)C)NC(=O)c1ccc(C2CC2)c(Cc2ccc(F)cc2)n1 (centres unmarked) — Ki (ligand displacement, radioligand; cell membranes): 589 nM
Cc1c(C(=O)N2CCC(C(N)=O)(c3ccccc3)CC2)nn(-c2ccc(Cl)cc2Cl)c1-c1ccc(Cl)cc1 — Kb (calcium signal, antagonist): 0.4 nM
Cc1ccc(OC(C)(C)C(=O)N[C@@H](C)[C@@H](Cc2ccc(OCCF)cc2)c2cccc(C#N)c2)nc1 — Ki (ligand displacement, radioligand): 0.1 nM
CC(C)C(NC(=O)c1nn(Cc2ccc(F)cc2)c2ccccc12)C(N)=O (centres unmarked) — EC50 (calcium signal, agonist): 3.44 nM
CCCc1cc(O)c2c(c1)OC(C)(C)[C@@H]1CCC(C)=C[C@@H]21 — Ki (ligand displacement, radioligand; cell membranes): 22 nM
CCCCCn1cc(C(=O)C2C(C)(C)C2(C)C)c2ccccc21 — EC50 (GTPγS binding, agonist, radiometric; cell membranes): 98 nM
CCOC(=O)C(CC)(CCCSCCOCCOCCNc1ccc([N+](=O)[O-])c2nonc12)NC(=O)c1ccc(C2CC2)c(Cc2ccc(F)cc2)n1 (racemic) — EC50 (cAMP, agonist): 600 nM
CCCc1cc(O)c2c(c1)OC(C)(C)c1ccc(C)cc1-2 — Ki (ligand displacement, radioligand; cell membranes): 565 nM
CCOC(=O)C(CCCOC)NC(=O)c1ccc(C2CC2)c(Cc2ccc(F)cc2)n1 (centres unmarked) — Ki (ligand displacement, radioligand; cell membranes): 99 nM
CCCCCc1cc(O)c(C/C=C(\C)CCC=C(C)C)c(O)c1C(=O)O — Ki (ligand displacement, radioligand; cell membranes): 4530 nM
C=CCC(CC)(NC(=O)c1ccc(C2CC2)c(Cc2ccc(F)cc2)n1)C(=O)OCC (centres unmarked) — Ki (ligand displacement, radioligand; cell membranes): 2.9 nM
CCCCCc1cc2c(c(O)c1C(=O)O)C1C=C(C)CCC1C(C)(C)O2 (centres unmarked) — Ki (ligand displacement, radioligand; cell membranes): 1290 nM
